Activity calls are given as the source filed them. The rule behind the calls is not given here.
What was measured:
[1] = biological target: T1, 72 kDa type IV collagenase (Homo sapiens, UniProt P08253); experiment: Inhibition of human recombinant MMP-2 using Mca-Pro-Leu-Gly-Leu-Dpa-Ala-Arg-NH2.AcOH as substrate preincubated for 30 mins prior to substrate addition measured for 30 mins by fluorescence assay
Method in brief: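 Human recombinant MMP-2 (1.16 U) in 50 mM HEPES, 10 mM CaCl₂, 0.05% Brij-35, pH 7.5, is preincubated with inhibitor at 37 °C for 30 min. 4 µM OmniMMP substrate then starts the reaction. Fluorescence (ex 320/em 400 nm) is followed for 30 min. Activity is the fluorescence increase relative to no-inhibitor wells, as a percentage. Three assays, each in triplicate; mean ± SD.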
Target sequence in this assay (P08253 whole entry): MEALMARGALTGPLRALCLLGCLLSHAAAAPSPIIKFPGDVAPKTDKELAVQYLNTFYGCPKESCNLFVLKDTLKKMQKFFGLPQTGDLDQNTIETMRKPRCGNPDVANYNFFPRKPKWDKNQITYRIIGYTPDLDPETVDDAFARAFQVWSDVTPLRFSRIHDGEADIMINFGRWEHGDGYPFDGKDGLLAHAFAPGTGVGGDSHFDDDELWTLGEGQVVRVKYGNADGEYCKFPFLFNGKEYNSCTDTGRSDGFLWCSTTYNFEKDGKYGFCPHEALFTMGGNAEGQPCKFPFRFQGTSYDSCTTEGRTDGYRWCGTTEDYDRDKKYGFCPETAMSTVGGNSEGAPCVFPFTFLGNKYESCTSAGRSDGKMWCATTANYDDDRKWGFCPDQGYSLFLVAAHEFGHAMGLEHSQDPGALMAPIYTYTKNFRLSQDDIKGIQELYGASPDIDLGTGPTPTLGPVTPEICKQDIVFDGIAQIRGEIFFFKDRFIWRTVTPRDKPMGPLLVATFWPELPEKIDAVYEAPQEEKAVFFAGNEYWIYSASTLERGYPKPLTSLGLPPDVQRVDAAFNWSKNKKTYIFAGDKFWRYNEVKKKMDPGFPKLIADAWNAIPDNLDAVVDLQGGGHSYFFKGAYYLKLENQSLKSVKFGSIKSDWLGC

[2] = biological target: Histone deacetylase 2 (Homo sapiens) (UniProt Q92769); settings: at 10 µM;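 also: fluorescence readout of HDAC2 deacetylase activity, compound preincubated with HDAC2 5 min before substrate, signal read after 30 min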
Sequence of Histone deacetylase 2 (Homo sapiens) (Q92769 whole entry): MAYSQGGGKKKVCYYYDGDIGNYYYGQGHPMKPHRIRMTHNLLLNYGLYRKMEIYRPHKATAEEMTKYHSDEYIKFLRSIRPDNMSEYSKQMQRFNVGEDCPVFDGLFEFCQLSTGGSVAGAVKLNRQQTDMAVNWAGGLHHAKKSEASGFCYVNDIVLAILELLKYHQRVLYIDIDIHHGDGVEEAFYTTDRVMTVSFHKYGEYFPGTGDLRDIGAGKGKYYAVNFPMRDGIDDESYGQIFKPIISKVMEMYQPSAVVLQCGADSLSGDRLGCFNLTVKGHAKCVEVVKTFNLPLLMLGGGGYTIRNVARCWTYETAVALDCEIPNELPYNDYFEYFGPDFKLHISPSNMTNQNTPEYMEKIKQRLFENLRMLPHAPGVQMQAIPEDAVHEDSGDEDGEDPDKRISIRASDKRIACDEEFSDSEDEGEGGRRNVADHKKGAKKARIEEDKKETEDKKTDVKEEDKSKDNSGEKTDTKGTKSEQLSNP

[3] = biological target: Angiotensin-converting enzyme (Homo sapiens) (UniProt P12821); experiment: Inhibition of human recombinant ACE/CD143 somatic form using Mca-Pro-Leu-Gly-Leu-Dpa-Ala-Arg-NH2.AcOH as substrate at 10 uM preincubated for 10 mins prior to substrate addition measured for 30 mins by spectrophotometric analysis
Sequence of Angiotensin-converting enzyme (Homo sapiens) (P12821 whole entry): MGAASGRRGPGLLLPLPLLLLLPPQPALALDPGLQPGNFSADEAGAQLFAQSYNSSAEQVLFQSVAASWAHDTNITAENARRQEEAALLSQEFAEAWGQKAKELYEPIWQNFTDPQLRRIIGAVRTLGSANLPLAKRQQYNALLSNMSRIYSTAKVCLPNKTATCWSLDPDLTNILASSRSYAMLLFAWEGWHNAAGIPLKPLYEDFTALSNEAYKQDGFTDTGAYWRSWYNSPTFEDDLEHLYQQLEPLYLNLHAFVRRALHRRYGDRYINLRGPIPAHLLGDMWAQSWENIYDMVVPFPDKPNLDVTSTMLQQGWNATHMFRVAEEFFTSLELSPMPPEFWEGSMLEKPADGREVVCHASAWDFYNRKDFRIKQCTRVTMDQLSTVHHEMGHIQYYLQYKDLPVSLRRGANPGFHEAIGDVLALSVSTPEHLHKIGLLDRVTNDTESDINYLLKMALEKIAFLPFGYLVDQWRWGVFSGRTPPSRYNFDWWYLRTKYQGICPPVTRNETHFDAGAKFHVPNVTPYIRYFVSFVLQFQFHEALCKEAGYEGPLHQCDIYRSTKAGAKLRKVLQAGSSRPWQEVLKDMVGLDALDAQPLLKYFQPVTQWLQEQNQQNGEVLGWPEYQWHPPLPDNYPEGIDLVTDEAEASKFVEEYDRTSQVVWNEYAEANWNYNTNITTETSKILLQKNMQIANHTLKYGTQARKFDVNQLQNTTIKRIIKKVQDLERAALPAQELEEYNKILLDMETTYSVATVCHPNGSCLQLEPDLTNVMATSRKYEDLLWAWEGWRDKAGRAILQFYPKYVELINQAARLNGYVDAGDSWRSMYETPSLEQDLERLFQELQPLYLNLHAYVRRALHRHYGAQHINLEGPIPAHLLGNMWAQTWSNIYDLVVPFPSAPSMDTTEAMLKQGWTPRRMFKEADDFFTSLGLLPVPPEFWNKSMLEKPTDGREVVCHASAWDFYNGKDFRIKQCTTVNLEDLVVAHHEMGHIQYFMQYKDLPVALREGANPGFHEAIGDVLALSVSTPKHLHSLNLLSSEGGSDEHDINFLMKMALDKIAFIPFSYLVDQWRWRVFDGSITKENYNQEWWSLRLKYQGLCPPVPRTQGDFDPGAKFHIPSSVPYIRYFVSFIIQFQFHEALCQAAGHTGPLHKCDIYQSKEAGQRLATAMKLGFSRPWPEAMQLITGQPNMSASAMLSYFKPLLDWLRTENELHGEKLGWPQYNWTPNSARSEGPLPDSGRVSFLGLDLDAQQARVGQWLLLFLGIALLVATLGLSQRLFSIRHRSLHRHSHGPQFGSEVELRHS
Method in brief: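 Human recombinant somatic ACE/CD143 (20 ng) in 50 mM MES pH 6.5 with inhibitor at 10 µM, preincubated 10 min at 37 °C; OmniMMP fluorogenic peptide (4 µM) then added. Fluorescence (ex 320/em 400 nm) read over 30 min. Data normalized to uninhibited enzyme; triplicate assays, each inhibitor in triplicate; mean ± SD.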

[4] = biological target: Matrix metalloproteinase-9 (Homo sapiens, UniProt P14780); experiment: Inhibition of MMP-9 (unknown origin)
Sequence of Matrix metalloproteinase-9 (P14780 whole entry): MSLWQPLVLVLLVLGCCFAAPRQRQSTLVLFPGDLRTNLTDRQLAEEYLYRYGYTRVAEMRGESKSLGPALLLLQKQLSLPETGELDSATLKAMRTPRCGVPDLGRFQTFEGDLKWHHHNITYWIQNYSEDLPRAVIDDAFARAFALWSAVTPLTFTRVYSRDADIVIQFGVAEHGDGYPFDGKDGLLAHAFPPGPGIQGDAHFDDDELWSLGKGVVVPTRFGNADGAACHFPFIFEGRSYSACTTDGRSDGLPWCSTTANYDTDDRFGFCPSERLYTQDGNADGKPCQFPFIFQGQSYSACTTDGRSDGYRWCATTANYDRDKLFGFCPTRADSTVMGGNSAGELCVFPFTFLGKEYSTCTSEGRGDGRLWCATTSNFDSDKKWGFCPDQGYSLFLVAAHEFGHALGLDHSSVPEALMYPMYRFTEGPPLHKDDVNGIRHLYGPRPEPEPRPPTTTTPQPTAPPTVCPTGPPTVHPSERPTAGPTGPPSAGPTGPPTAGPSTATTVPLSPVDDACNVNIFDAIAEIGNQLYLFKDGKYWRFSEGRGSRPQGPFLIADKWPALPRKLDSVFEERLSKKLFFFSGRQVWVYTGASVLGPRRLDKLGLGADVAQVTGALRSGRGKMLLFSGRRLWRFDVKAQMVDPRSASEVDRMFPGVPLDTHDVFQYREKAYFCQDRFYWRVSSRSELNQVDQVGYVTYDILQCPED

[5] = biological target: T2, Macrophage metalloelastase (Homo sapiens, UniProt P39900); experiment: Inhibition of human recombinant MMP-12 using Mca-Pro-Leu-Gly-Leu-Dpa-Ala-Arg-NH2.AcOH as substrate at 10 uM preincubated for 30 mins prior to substrate addition measured for 30 mins by fluorescence assay relative to control
Method in brief: (§1)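 Human recombinant MMP-2 (1.16 U) or MMP-12 (0.007 U) in 50 mM HEPES, 10 mM CaCl₂, 0.05% Brij-35, pH 7.5, preincubated with inhibitor 30 min at 37 °C; 4 µM OmniMMP peptide then added. Fluorescence rise (ex 320/em 400 nm) over 30 min, as percent of no-inhibitor wells. Triplicate assays, triplicate wells; mean ± SD.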
Target sequence in this assay (P39900 106-470 limits assumed): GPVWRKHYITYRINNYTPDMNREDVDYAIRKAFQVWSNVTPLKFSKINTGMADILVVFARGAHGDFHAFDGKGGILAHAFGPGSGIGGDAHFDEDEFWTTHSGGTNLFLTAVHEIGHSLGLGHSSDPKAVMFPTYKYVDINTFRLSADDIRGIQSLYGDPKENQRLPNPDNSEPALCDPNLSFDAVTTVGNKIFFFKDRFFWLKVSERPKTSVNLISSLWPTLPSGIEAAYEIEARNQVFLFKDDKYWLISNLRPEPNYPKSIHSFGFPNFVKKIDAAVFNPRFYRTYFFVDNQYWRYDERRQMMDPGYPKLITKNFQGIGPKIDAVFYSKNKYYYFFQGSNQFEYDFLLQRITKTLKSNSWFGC

Trypsin (Homo sapiens) = Trypsin (Homo sapiens) (UniProt P07477+P07478+P35030); experiment: Inhibition of TPCK-treated trypsin (unknown origin) at 10 uM preincubated for 10 mins prior to substrate addition measured for 30 mins by spectrophotometric analysis; type: protein assay
Method in brief: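 Commercial colorimetric kit run per manufacturer; TPCK-treated trypsin (100 mU) in kit buffer, inhibitor at 10 µM; enzyme and inhibitor preincubated 10 min at room temperature before substrate addition.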

[6] = biological target: T1, 72 kDa type IV collagenase; experiment: Inhibition of human recombinant MMP-2 using Mca-Pro-Leu-Gly-Leu-Dpa-Ala-Arg-NH2.AcOH as substrate at 10 uM preincubated for 30 mins prior to substrate addition measured for 30 mins by fluorescence assay relative to control; method in brief: as §1
Target sequence in this assay (P08253 110-660 limits assumed): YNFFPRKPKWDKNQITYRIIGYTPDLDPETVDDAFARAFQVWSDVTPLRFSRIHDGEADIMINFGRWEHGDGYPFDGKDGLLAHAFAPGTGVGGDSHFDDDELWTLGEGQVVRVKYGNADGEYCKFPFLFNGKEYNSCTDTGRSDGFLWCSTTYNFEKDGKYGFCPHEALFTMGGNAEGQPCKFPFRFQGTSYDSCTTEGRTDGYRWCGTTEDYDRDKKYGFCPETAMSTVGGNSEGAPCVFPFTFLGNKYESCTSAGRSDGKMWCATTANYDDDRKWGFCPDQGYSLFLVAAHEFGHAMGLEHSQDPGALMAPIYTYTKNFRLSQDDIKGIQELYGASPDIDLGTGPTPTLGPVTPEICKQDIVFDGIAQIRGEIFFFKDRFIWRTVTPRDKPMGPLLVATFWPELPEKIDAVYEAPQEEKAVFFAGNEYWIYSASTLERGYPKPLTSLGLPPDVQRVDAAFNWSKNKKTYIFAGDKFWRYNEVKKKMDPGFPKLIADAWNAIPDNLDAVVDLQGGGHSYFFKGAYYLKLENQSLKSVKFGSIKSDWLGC

[7] = biological target: T3, Tyrosinase (Agaricus bisporus) (UniProt O42713); experiment: Inhibition of mushroom tyrosinase assessed as L-DOPA conversion to melanin at 10 uM preincubated for 10 mins prior to substrate addition measured after 10 mins by spectrophotometric analysis
T3 sequence (whole entry): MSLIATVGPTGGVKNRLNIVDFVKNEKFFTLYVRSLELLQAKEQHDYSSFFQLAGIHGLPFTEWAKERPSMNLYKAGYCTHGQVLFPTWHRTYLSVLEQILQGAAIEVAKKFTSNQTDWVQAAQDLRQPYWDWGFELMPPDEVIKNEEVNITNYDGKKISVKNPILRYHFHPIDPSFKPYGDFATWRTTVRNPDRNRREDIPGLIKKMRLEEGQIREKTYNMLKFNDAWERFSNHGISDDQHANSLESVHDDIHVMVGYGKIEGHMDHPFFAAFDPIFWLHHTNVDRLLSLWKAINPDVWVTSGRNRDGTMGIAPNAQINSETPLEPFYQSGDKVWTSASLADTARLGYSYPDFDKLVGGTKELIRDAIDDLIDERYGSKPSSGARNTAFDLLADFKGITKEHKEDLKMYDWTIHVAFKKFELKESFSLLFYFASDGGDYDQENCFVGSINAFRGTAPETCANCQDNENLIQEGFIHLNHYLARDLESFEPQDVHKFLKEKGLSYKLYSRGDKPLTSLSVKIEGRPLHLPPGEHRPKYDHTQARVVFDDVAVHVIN
Method in brief: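 Mushroom tyrosinase (30 U) in 10 mM NaH₂PO₄ pH 6.8 with 10 µM inhibitor, 10 min at room temperature; background A475 taken, L-DOPA (0.5 mM) added, A475 read again after 10 min and background subtracted. No-inhibitor wells set as 100% activity. Triplicate assays, triplicate wells; mean ± SD.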

[8] = biological target: T2, Macrophage metalloelastase; experiment: Inhibition of human recombinant MMP-12 using Mca-Pro-Leu-Gly-Leu-Dpa-Ala-Arg-NH2.AcOH as substrate preincubated for 30 mins prior to substrate addition measured for 30 mins by fluorescence assay
Method in brief: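 Human recombinant MMP-12 (0.007 U) was preincubated with inhibitor at 37 °C for 30 min in 50 mM HEPES, 10 mM CaCl₂, 0.05% Brij-35, pH 7.5. OmniMMP substrate was then added, and fluorescence (ex 320/em 400 nm) was followed for 30 min. Activity is the fluorescence increase relative to no-inhibitor wells (set to 100%). Triplicate assays, each with triplicate inhibitor wells; mean ± SD.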
Target sequence in this assay (P39900 whole entry): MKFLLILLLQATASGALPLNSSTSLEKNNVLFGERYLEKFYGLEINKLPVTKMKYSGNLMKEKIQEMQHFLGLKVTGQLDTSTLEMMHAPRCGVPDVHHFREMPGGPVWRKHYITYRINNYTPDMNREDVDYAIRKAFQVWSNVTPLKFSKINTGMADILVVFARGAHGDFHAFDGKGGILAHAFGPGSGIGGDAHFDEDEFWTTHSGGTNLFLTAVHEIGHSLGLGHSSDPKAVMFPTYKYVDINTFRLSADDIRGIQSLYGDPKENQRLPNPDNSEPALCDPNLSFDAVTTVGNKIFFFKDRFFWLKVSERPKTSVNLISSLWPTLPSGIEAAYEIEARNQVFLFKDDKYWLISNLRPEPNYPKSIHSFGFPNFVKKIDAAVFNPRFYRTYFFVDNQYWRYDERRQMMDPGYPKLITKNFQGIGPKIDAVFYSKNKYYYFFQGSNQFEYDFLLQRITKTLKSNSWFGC

Homo sapiens = organism: Homo sapiens; experiment: Binding affinity to ferritin (unknown origin) assessed as removal of ferric ion at 1 mM measured for 1 hr by UV-vis spectrophotometric analysis
[9] = Inhibition of MMP (unknown origin); set-up: species or system Homo sapiens

For `O=C(O)[C@H](Cc1ccccc1)NS(=O)(=O)c1ccc(-c2ccccc2)cc1`, which IC50 [1] is on record?
Its IC50 is 240 nM.

And the inhibition [2]?
The inhibition was “inactive”.

And the inhibition [3]?
The inhibition was “inactive”.

What about the IC50 [4] of the same compound?
Its IC50 is 310 nM.

What about the inhibition [5] of the same compound?
Its inhibition is “Active”.

What about the inhibition (Trypsin (Homo sapiens)) of the same compound?
Its inhibition is “inactive”.

And the inhibition [6]?
The inhibition was “Active”.

And the inhibition [7]?
Its inhibition is “inactive”.

What does the source list for `O=C(CCCCCCC(=O)Nc1ccccc1)NO`?
inhibition [3]: Active; inhibition [5]: < 25%; inhibition (Trypsin (Homo sapiens)): inactive; inhibition [6]: < 25%; inhibition [7]: inactive

With `O=C(/C=C/c1ccc(Cl)cc1Cl)NO` as the compound, how does the inhibition [2] read?
The inhibition was “Active”.

And the inhibition [5]?
The inhibition was < 25%.

And the inhibition (Trypsin (Homo sapiens))?
The inhibition was “inactive”.

And the inhibition [6]?
The inhibition was < 25%.

And the inhibition [7]?
Its inhibition is “inactive”.

Which inhibition [2] does the source give for `CC(c1cc2ccccc2s1)N(O)C(N)=O` (centres undefined) here?
Its inhibition is “inactive”.

What about the inhibition [5] of the same compound?
The inhibition was “Active”.

And the inhibition (Trypsin (Homo sapiens))?
The inhibition was “inactive”.

And the inhibition [6]?
The inhibition was “Active”.

And the inhibition [7]?
Its inhibition is “inactive”.

Which inhibition [2] does the source give for `C[C@H](CS)C(=O)N1CCC[C@H]1C(=O)O` here?
The inhibition was “inactive”.

And the inhibition [5]?
Its inhibition is “Active”.

What about the inhibition (Trypsin (Homo sapiens)) of the same compound?
The inhibition was “inactive”.

And the inhibition [6]?
Its inhibition is < 10%.

What about the inhibition [7] of the same compound?
The inhibition was “inactive”.

For `Cc1nc(C(=O)NCc2ccc(F)cc2)c(O)c(=O)[nH]1`, which inhibition [2] is on record?
Its inhibition is “inactive”.

And the inhibition [5]?
The inhibition was “Active”.

What about the inhibition (Trypsin (Homo sapiens)) of the same compound?
The inhibition was “inactive”.

And the inhibition [6]?
Its inhibition is 50%.

What about the inhibition [7] of the same compound?
Its inhibition is “inactive”.

For `O=C(NCc1ccc(-c2ccccc2)cc1)c1cccc(=O)n1O`, which IC50 [8] is on record?
Its IC50 is 18 nM.

And the inhibition [2]?
Its inhibition is “inactive”.

What about the inhibition [3] of the same compound?
The inhibition was “Active”.

And the inhibition [5]?
The inhibition was 100%.

And the inhibition (Trypsin (Homo sapiens))?
Its inhibition is “inactive”.

And the inhibition [6]?
Its inhibition is 80%.

What about the inhibition [7] of the same compound?
The inhibition was “inactive”.

With `CC(=O)Nc1nnc(S(N)(=O)=O)s1` as the compound, how does the inhibition [2] read?
Its inhibition is “inactive”.

What about the inhibition [5] of the same compound?
Its inhibition is “Active”.

What about the inhibition (Trypsin (Homo sapiens)) of the same compound?
Its inhibition is “inactive”.

What about the inhibition [6] of the same compound?
Its inhibition is “Active”.

And the inhibition [7]?
Its inhibition is “inactive”.

Which inhibition [2] does the source give for `CC(=O)N(O)CCCCCNC(=O)CCC(=O)N(O)CCCCCNC(=O)CCC(=O)N(O)CCCCCN` here?
Its inhibition is “inactive”.

What about the Activity (Homo sapiens) of the same compound?
Its Activity is “Active”.

And the inhibition [5]?
The inhibition was “Active”.

What about the inhibition (Trypsin (Homo sapiens)) of the same compound?
Its inhibition is “inactive”.

And the inhibition [6]?
Its inhibition is “Active”.

And the inhibition [7]?
The inhibition was “inactive”.

With `CC(/C=C/C(=O)NO)=C\[C@@H](C)C(=O)c1ccc(N(C)C)cc1` as the compound, how does the inhibition [2] read?
The inhibition was “Active”.

For `COc1ccc(S(=O)(=O)N(Cc2cccnc2)[C@@H](C(=O)NO)C(C)C)cc1` [CGS-27023A], which IC50 [9] is on record?
Its IC50 is 8 nM.

And the inhibition [2]?
Its inhibition is “inactive”.

What about the inhibition [3] of the same compound?
The inhibition was “Active”.

And the inhibition [5]?
Its inhibition is 95%.

What about the inhibition (Trypsin (Homo sapiens)) of the same compound?
The inhibition was “inactive”.

What about the inhibition [6] of the same compound?
The inhibition was 95%.

What about the inhibition [7] of the same compound?
Its inhibition is “inactive”.

Source: ChEMBL document CHEMBL2434956, “Investigating the selectivity of metalloenzyme inhibitors” (J Med Chem, 2013)
